Assay results reported in ChEMBL document CHEMBL1123363, “(5-Amino-1,3-dimethyl-1H-pyrazol-4-yl)(2-fluorophenyl)methanones . A series of novel potential antipsychotic agents” (J Med Chem, 1986).
Values belong to the molecule of their own block, whether it stands above or below them. Calls of active or inactive are those of the source. No cut-off for these calls is given here.

Columns and labels:
[1] = biological target: GABA-A receptor; anion channel; experiment: Displacement of [3H]-GABA from rat brain Gamma-aminobutyric acid receptor
Procedure, shortened: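 GABA binding in membranes of rat whole brain minus cerebellum and brain stem (male Long-Evans, 150–250 g), using [3H]-GABA at 25 nM final. GABA at 1 mM final was the reference. IC50 from four or five concentrations by nonlinear curve fitting.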

[2] = biological target: Beta-1 adrenergic receptor (Rattus norvegicus, UniProt P18090); experiment: Binding affinity against the beta-1 adrenergic receptor using [3H]- DHA
Procedure, shortened: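 β1 sites in rat cerebral cortex membranes (male Long-Evans, 150–250 g) with [3H]dihydroalprenolol at 0.5 nM final. (-)-Alprenolol at 1 μM final defined the reference. IC50 from four or five concentrations by nonlinear curve fit.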

[3] = organism: Rattus norvegicus; experiment: Compound was tested for its potential to produce clonic seizures in rats; + indicates compound is causing seizures; assay type: functional, organism-based
Procedure, shortened: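 Any sign of seizure marked the compound as seizure-causing; the outcome was not quantified.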

[4] = biological target: Serotonin 1 (5-HT1) receptor (Rattus norvegicus, UniProt P28564+P30940+P19327+P28565); experiment: Binding affinity against serotonin-1 receptor in rat brain using [3H]5-HT; assay type: tissue-based
Procedure, shortened: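 Serotonin-1 binding in rat cortex membranes (male Long-Evans, 150–250 g) with [3H]-5-HT at 2.0 nM final. (+)-Butaclamol at 1 μM final was the reference. IC50 from four or five concentrations by nonlinear curve fit.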

[5] = biological target: Dopamine receptor; experiment: Binding affinity against dopamine receptor in rat striatal membrane using [3H]haloperidol; assay type: cell membranes, Striatum
Procedure, shortened: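 Nonspecific binding defined with (+)-butaclamol at 0.1 μM final. IC50 fitted by nonlinear curve fit from four or five concentrations in triplicate.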

[6] = system: Rattus norvegicus; experiment: Antagonized affect on the accumulation of the brain dopamine induced by butyrolactone (GBL) at 25 mg/kg after intraperitoneal administration; assay type: functional; parameters: scale not given: the % may be the effect or the level left
Procedure, shortened: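 Rats received test compound ip 30 min before γ-butyrolactone (750 mg/kg ip) and were killed 1 h after GBL. Dopamine in brain minus brain stem and cerebellum (four to six rats) was measured spectrofluorometrically and expressed as % of the GBL-treated group.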

Chain of Beta-1 adrenergic receptor (P18090 whole entry): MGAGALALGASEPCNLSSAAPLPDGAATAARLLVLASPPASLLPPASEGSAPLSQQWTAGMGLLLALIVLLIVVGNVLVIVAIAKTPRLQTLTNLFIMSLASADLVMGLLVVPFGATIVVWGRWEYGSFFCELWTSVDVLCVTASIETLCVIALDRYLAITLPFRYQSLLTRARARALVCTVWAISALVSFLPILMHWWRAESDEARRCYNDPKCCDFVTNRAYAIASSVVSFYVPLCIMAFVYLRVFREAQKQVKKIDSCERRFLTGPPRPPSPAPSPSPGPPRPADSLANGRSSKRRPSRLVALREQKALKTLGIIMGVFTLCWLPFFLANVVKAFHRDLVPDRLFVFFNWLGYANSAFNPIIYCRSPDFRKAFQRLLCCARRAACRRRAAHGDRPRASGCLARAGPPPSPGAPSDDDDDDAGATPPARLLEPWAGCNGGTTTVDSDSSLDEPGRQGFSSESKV

IC50 [1]: > 10 µM
IC50 [2]: > 10 µM
Compound: CCN(CC)CC(=O)Nc1c(C(=O)c2ccccc2F)c(C)nn1C

Compound: Cc1nn(C)c(N)c1C(=O)c1ccccc1F
Clonic seizures [3]: Active

IC50 [4]: > 10 µM
IC50 [5]: > 10 µM
Compound: Cc1nn(C)c(NC(=O)CNCCCN2CCCCC2C)c1C(=O)c1ccccc1F (stereo unspecified)
Control [6]: 91.2%
